Bioassay records (PubChem)
Shown are actives, neighbours in structure and some others; about 3% of the full set was active somewhere.
MEKK2 WT-MEK5: raises or lowers MEK5 binding to wildtype human MEKK2 PB1 domain. Q9Y2U5. bead flow cytometry, Alexa488-MEK5 binding to MEKK2 WT; actives lie on both sides. binding response (% of control), % at 10 µM. 1.1% of 290,000 active; in the data active = binding response below about 67% or above about 130%
MEKK3 PB1 HTS: modulators (inhibitors or enhancers) of MEK5 binding to human MEKK3 PB1 domain | Q99759 | bead-based flow cytometry, Alexa488-MEK5 binding to MEKK3; actives lie on both sides; 0 = blocked by unlabeled MEK5, 100 = vehicle | binding response (% of control), % at 10 µM | 1.4% of 290,000 active | AID 1529;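 active = binding response more than 3 SD above or below the average of its plate-row segment, actives on both sides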;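 also: Alexa488 bead fluorescence after subtracting the streptavidin-only scavenger bead signal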
MEKK2 mut-MEK5: signal of MEK5 binding to mutant human MEKK2 PB1 domain. bead flow cytometry, Alexa488-MEK5 binding to MEKK2 mutant. 0.35% of 290,000 active. AID 1530. percent response, % at 10 µM; in the data active = percent response above about 24%, passing the limit was not always enough
Apaf-1 inh: human Apaf-1 inhibition | AID 489030 | reconstituted apoptosome caspase-3 activity, DEVD-Rh110 fluorescence | O14727 | 0.71% of 330,000 active | inhibition, % at 20 µM; active = inhibition of at least 40% at 20 µM
Target sequence (O14727 whole entry, looked up): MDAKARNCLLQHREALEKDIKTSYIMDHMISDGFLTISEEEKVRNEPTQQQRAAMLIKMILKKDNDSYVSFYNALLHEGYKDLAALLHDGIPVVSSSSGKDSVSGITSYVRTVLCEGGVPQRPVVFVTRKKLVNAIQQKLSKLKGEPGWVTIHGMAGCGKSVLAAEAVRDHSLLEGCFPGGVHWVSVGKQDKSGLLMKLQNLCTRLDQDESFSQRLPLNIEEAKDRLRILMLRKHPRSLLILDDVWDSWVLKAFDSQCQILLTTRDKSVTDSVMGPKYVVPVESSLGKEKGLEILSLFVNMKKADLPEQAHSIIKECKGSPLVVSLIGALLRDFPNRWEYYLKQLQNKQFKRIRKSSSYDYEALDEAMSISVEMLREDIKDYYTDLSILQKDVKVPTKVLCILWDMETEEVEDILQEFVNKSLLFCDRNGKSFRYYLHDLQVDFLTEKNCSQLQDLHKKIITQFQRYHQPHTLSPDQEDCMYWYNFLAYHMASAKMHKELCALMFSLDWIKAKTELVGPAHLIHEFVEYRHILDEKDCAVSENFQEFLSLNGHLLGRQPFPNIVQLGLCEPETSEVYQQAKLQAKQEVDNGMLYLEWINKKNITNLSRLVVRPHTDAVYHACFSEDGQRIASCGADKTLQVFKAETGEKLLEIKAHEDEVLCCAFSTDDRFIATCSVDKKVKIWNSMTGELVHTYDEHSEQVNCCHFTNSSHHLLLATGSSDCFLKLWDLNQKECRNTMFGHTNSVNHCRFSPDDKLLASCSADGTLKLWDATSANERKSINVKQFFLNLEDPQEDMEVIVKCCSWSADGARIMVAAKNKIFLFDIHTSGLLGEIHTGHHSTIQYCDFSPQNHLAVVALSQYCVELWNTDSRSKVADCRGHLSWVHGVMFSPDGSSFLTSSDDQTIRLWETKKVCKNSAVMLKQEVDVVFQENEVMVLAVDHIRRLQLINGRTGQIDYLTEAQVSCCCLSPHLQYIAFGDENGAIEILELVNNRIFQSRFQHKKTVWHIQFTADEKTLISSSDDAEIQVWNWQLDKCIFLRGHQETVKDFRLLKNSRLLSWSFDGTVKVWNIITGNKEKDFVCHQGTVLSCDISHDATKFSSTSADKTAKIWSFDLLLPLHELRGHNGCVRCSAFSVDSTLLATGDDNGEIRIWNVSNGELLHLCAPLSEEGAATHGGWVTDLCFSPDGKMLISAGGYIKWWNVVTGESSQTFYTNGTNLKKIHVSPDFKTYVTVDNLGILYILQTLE
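Material: reconstituted apoptosome with Apaf-1, cytochrome c, caspase-9, procaspase-3, dATP / Buffer or medium: pH 7.5 Hepes buffer with CHAPS, BSA, DTT / Also added: cytochrome c with DEVD-Rh110 / Schedule: compound with Apaf-1, dATP, procaspase-3 30 min, then 50 min reaction, room temperature / Technique: rhodamine 110 fluorescence at Ex 480/Em 540 nm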
UBC13 polyUb: human UBC13 polyubiquitination inhibition | UBC13 polyubiquitin chain formation, TR-FRET | 0.47% of 330,000 active | inhibition, % at 20 µM; in the data active = inhibition above about 45%, passing the limit was not always enough
UCH37 inh: blocks the human deubiquitinase UCH37 | purified proteasome/UCH37, Ub-AMC cleavage fluorescence | inhibition, % (no concentration beside the values) | 0.33% of 330,000 active | AID 588478;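 active = mean inhibition over replicate wells above about 20%, limit read from the data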
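Material: Human UCH37 enzyme supplied as purified proteasome complex | Schedule: 30 min preincubation with enzyme, 25 min cleavage at room temperature | Detection: AMC fluorescence 355/460 nm | Measure: % inhibition of Ub-AMC cleavage fluorescence | Controls: Wells without proteasome as full block, compound-free enzyme plus substrate as uninhibited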
Casp3 counter: inhibits human caspase-3 in UBC13 counter-screen | shares compounds with UBC13 polyUb | Recombinant caspase-3, Caspase-Glo 3/7 luminescence, 60 min | inhibition, % at 20 µM | 4% of 1,400 active | AID 488856;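 active = mean inhibition across replicates above about 26%, limit read from the data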
UBC13 confirm: human UBC13 polyubiquitin inhibition, confirmed; UBC13 polyubiquitination, TR-FRET, biochemical; inhibition, % at 10 µM; shares compounds with UBC13 polyUb; 68% of 1,400 active; in the data active = inhibition above about 45%
A number is an active result.

For CC1=CC(C)(C)N(C(=O)c2ccccc2)c2ccccc21 the results were MEKK2 WT-MEK5 inactive, MEKK3 PB1 HTS inactive, MEKK2 mut-MEK5 inactive, Apaf-1 inh inactive, UBC13 polyUb inactive and UCH37 inh inactive.
For CCc1ccc(N(C(=O)c2snc(C(N)=O)c2N)C(C(=O)NC2CCCC2)c2ccco2)cc1 (stereo not given) the results were MEKK2 WT-MEK5 inactive, MEKK3 PB1 HTS inactive, MEKK2 mut-MEK5 inactive, Apaf-1 inh inactive, UBC13 polyUb 63, UCH37 inh inactive, Casp3 counter inactive and UBC13 confirm 67.
Screening COCCCNC(=O)c1ccccc1Sc1ccc(NC(C)=O)nc1 returned MEKK2 WT-MEK5 inactive, MEKK3 PB1 HTS inactive, MEKK2 mut-MEK5 inactive, Apaf-1 inh inactive, UBC13 polyUb inactive and UCH37 inh inactive.
Screening S=C(Nc1cccc(Cl)c1)Nc1cccc2cnccc12 returned MEKK2 WT-MEK5 inactive, MEKK3 PB1 HTS inactive, MEKK2 mut-MEK5 inactive and UCH37 inh inactive.
COc1ccccc1NC(=O)c1cc(S(=O)(=O)N2CCCCCC2)ccc1F was read as MEKK2 WT-MEK5 inactive, MEKK3 PB1 HTS inactive, MEKK2 mut-MEK5 inactive, Apaf-1 inh inactive, UBC13 polyUb 67.7, UCH37 inh inactive, Casp3 counter inactive and UBC13 confirm 90.2.
`Oc1ccc(Cl)cc1Nc1nc(NCC2CCCO2)c2ccccc2n1` (stereo not given) gave MEKK2 WT-MEK5 inactive, MEKK3 PB1 HTS inactive, MEKK2 mut-MEK5 inactive, Apaf-1 inh inactive, UBC13 polyUb 53.4, Casp3 counter inactive and UBC13 confirm 66.6.
Screening COc1ccc(Nc2cc(Nc3cc(OC)c(OC)c(OC)c3)ncn2)cc1 returned MEKK2 WT-MEK5 inactive, MEKK3 PB1 HTS inactive, MEKK2 mut-MEK5 inactive, Apaf-1 inh inactive, UBC13 polyUb 54.9, UCH37 inh inactive, Casp3 counter inactive and UBC13 confirm 58.2.
`COc1ccccc1NC(=O)CSc1nc2ccccc2n1C(C)=O` gave MEKK2 WT-MEK5 inactive, MEKK3 PB1 HTS inactive, MEKK2 mut-MEK5 inactive, Apaf-1 inh inactive, UBC13 polyUb 46.1, UCH37 inh inactive, Casp3 counter inactive and UBC13 confirm inactive.
Cc1ccc(OC(=O)c2cccc(C(=O)Oc3ccc(C)cn3)n2)nc1 was read as MEKK2 WT-MEK5 inactive, MEKK3 PB1 HTS inactive, MEKK2 mut-MEK5 inactive, Apaf-1 inh inactive and UBC13 polyUb inactive.
For CSc1nsc(SC)c1C(=O)OCC(F)(F)F the results were MEKK2 WT-MEK5 inactive, MEKK3 PB1 HTS inactive, MEKK2 mut-MEK5 inactive, Apaf-1 inh inactive, UBC13 polyUb inactive and UCH37 inh inactive.
`COCCCNCCCCOc1ccc(OCc2ccccc2)cc1` gave MEKK2 WT-MEK5 inactive, MEKK3 PB1 HTS inactive, MEKK2 mut-MEK5 inactive, Apaf-1 inh inactive, UBC13 polyUb inactive and UCH37 inh inactive.
`O=C(CCNS(=O)(=O)c1ccccc1Cl)N1CCN(c2ccccn2)CC1` gave Apaf-1 inh inactive, UBC13 polyUb inactive and UCH37 inh inactive.
CC1CCCCN1CCNC(=O)c1cc2c(=O)n(C)c3ccccc3c2n1C (stereo not given) was read as MEKK2 WT-MEK5 inactive, MEKK3 PB1 HTS inactive, MEKK2 mut-MEK5 inactive, Apaf-1 inh inactive, UBC13 polyUb 46, UCH37 inh inactive, Casp3 counter inactive and UBC13 confirm 46.
Screening C#CCOCCOCCOCCNc1nc(N2CCN(C(=O)[C@H](CO)n3cc([C@@H](N)C(C)C)nn3)CC2)nc(N2CCN(C(=O)[C@H](CCC(=O)O)n3cc([C@@H](N)CCCCN)nn3)CC2)n1 returned Apaf-1 inh inactive, UBC13 polyUb 45, UCH37 inh inactive, Casp3 counter inactive and UBC13 confirm 47.
Screening O=C(NC1(C(F)(F)F)NC(=O)N(Cc2cccnc2)C1=O)c1ccncc1 (stereo not given) returned MEKK2 WT-MEK5 inactive, MEKK3 PB1 HTS inactive, MEKK2 mut-MEK5 inactive, Apaf-1 inh inactive, UBC13 polyUb inactive and UCH37 inh inactive.
O=C(CCC(NC(=O)OCc1ccccc1)C(=O)OCC(=O)N1CCCCC1)OCC(=O)N1CCCCC1 (stereo not given) was read as MEKK2 WT-MEK5 inactive, MEKK3 PB1 HTS inactive, MEKK2 mut-MEK5 inactive, Apaf-1 inh inactive, UBC13 polyUb inactive and UCH37 inh inactive.
`CN1CCc2c(sc(/N=C/c3c[nH]c4ccccc34)c2C(N)=O)C1` gave MEKK2 WT-MEK5 inactive, MEKK3 PB1 HTS inactive, MEKK2 mut-MEK5 inactive, Apaf-1 inh inactive, UBC13 polyUb 85, Casp3 counter inactive and UBC13 confirm inactive.
COc1ccc(Cl)cc1/C=N/NC(=O)c1c(-c2ccccc2)noc1C was read as MEKK2 WT-MEK5 inactive, MEKK3 PB1 HTS inactive, MEKK2 mut-MEK5 inactive, Apaf-1 inh inactive, UBC13 polyUb 55.8, Casp3 counter inactive and UBC13 confirm inactive.
For CCN1CCN(CCNC(=O)c2ccc3c(c2)N(Cc2ccc(F)cc2)C(=O)/C(=C/c2ccccc2)S3)CC1 the results were MEKK2 WT-MEK5 278, MEKK3 PB1 HTS inactive, MEKK2 mut-MEK5 117, Apaf-1 inh inactive, UBC13 polyUb 65, UCH37 inh inactive, Casp3 counter inactive and UBC13 confirm 92.
For C=C(C)COc1ccc(-c2[nH]ncc2Oc2ccccc2OCC)c(O)c1 the results were MEKK2 WT-MEK5 inactive, MEKK3 PB1 HTS inactive, MEKK2 mut-MEK5 inactive, Apaf-1 inh inactive, UBC13 polyUb inactive and UCH37 inh inactive.
Screening CN1CCN(c2ccc(S(=O)(=O)N3CCCCC3)cc2NC(=O)c2ccc3ccccc3c2)CC1 returned MEKK2 WT-MEK5 inactive, MEKK3 PB1 HTS inactive, MEKK2 mut-MEK5 inactive, Apaf-1 inh inactive, UBC13 polyUb 46, UCH37 inh inactive, Casp3 counter inactive and UBC13 confirm 52.
Screening COC(=O)c1cccc(C(=O)Nc2ccc(C)cc2)n1 returned MEKK2 WT-MEK5 inactive, MEKK3 PB1 HTS inactive, MEKK2 mut-MEK5 inactive, Apaf-1 inh inactive, UBC13 polyUb inactive and UCH37 inh inactive.
`O=C(NNC(=O)C1CCN(S(=O)(=O)c2ccc(Cl)cc2)CC1)c1ccc(S(=O)(=O)N2CCCCC2)cc1` gave MEKK2 WT-MEK5 inactive, MEKK3 PB1 HTS inactive, MEKK2 mut-MEK5 inactive, Apaf-1 inh inactive, UBC13 polyUb 56.5, UCH37 inh inactive, Casp3 counter inactive and UBC13 confirm 52.1.
CC(=O)c1ccccc1OCC(O)CN1CCN(CCN2C(=O)c3cccc4cccc(c34)C2=O)CC1 (stereo not given) was read as MEKK2 WT-MEK5 inactive, MEKK3 PB1 HTS inactive, MEKK2 mut-MEK5 inactive, Apaf-1 inh inactive, UBC13 polyUb 54.0, UCH37 inh inactive, Casp3 counter inactive and UBC13 confirm 59.8.
